Results: ChEMBL document CHEMBL5715938, “The protein kinase Cbeta-selective inhibitor, Enzastaurin (LY317615.HCl), suppresses signaling through the AKT pathway, induces apoptosis, and suppresses growth of human colon cancer and glioblastoma xenografts” (Cancer Res, 2005)
Active and inactive are the calls of the source. The calls are words filed in the database; no cut-off is given here.

Tests used:
[1] = molecular target: Glycogen synthase kinase-3 beta (Homo sapiens) (UniProt P49841); assay: Inhibition of GSK3beta phosphorylation at serine 9 residue in human HCT-116 cells at 1 micromol/L by Western blotting analysis; type: cell-based; conditions: dose 1.0 µmol/L, time <= 4.0 hrs, TDE = time-dependent effect
How it was run: (§1)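 Cultured tumor cells treated with 1 μmol/L drug; lysates in cell extraction buffer with protease inhibitors, western blotted with phospho-specific antibodies (pGSK3β Ser9, pAKT Thr308, phospho-ERK) alongside total GSK3β/AKT.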

HCT-116 [2] = assay: Antiproliferative activity against human HCT-116 cells assessed as reduction in cell growth upto 10 uM measured after 6 days by propidium iodide staining based analysis; type: functional; conditions: time 6.0 day
How it was run: (§2)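 ATCC-sourced lines grown without antibiotics; 1,000 cells/well in 1% FBS medium, refed ±drug on days 1 and 4 over a 6-day course. On day 7, propidium iodide (10 μg/mL in D-PBS) read after 30 min for nonviable cells, plate frozen at -80°C 2 h, thawed and reread; proliferative index = postfreeze minus prefreeze signal.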

K562 = assay: Antiproliferative activity against human K562 cells assessed as reduction in cell growth upto 10 uM measured after 6 days by propidium iodide staining based analysis; type: functional; conditions: time 6.0 day; how it was run: as §2
Hs-578T = assay: Antiproliferative activity against human Hs-578T cells assessed as reduction in cell growth upto 10 uM measured after 6 days by propidium iodide staining based analysis; type: functional; conditions: time 6.0 day; how it was run: as §2
NCI-H23 = assay: Antiproliferative activity against human NCI-H23 cells assessed as reduction in cell growth upto 10 uM measured after 6 days by propidium iodide staining based analysis; type: functional; conditions: time 6.0 day; how it was run: as §2
SK-OV-3 = assay: Antiproliferative activity against human SK-OV-3 cells assessed as reduction in cell growth upto 10 uM measured after 6 days by propidium iodide staining based analysis; type: functional; conditions: time 6.0 day; how it was run: as §2
A498 = assay: Antiproliferative activity against human A498 cells assessed as reduction in cell growth upto 10 uM measured after 6 days by propidium iodide staining based analysis; type: functional; conditions: time 6.0 day; how it was run: as §2
RXF 393 = assay: Antiproliferative activity against human RXF 393 cells assessed as reduction in cell growth upto 10 uM measured after 6 days by propidium iodide staining based analysis; type: functional; conditions: time 6.0 day; how it was run: as §2
TK-10 = assay: Antiproliferative activity against human TK-10 cells assessed as reduction in cell growth upto 10 uM measured after 6 days by propidium iodide staining based analysis; type: functional; conditions: time 6.0 day; how it was run: as §2
HCT-116 [3] = assay: Induction of apoptosis in human HCT-116 cells assessed as increase in apoptotic cells incubated for 72 hrs by TUNEL staining based analysis (reference value: 2%); type: functional; conditions: dose 4 µmol/L, at 4 µM
[4] = molecular target: Protein kinase C eta type (Homo sapiens) (UniProt P24723); assay: Inhibition of PKCeta (unknown origin) at 1 micromol/L relative to control; conditions: dose 1.0 µmol/L
How it was run: (§3)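 Commercial kinase profiler panel run to the provider's protocol, with the compound tested at 1 µmol/L. Activity is expressed as percent of kinase activity without compound.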

[5] = molecular target: Inhibitor of nuclear factor kappa-B kinase subunit beta (Homo sapiens) (UniProt O14920); assay: Inhibition of IKKbeta (unknown origin) at 1 micromol/L relative to control; conditions: dose 1.0 µmol/L
How it was run: (§4)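 Upstate Kinase Profiler panel at 1 μmol/L drug, run per provider; data expressed as percent of kinase activity without drug.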

[6] = molecular target: Mitogen-activated protein kinase 14 (Homo sapiens) (UniProt Q16539); assay: Inhibition of SAPK2alpha (unknown origin) at 1 micromol/L relative to control; conditions: dose 1.0 µmol/L; how it was run: as §3
[7] = molecular target: Mitogen-activated protein kinase 9 (Homo sapiens) (UniProt P45984); assay: Inhibition of JNK2alpha2 (unknown origin) at 1 micromol/L relative to control; conditions: dose 1.0 µmol/L; how it was run: as §4
[8] = molecular target: Mitogen-activated protein kinase 1 (Homo sapiens) (UniProt P28482); assay: Inhibition of MAPK1 (unknown origin) at 1 micromol/L relative to control; conditions: dose 1.0 µmol/L; how it was run: as §4
[9] = molecular target: Fibroblast growth factor receptor 3 (Homo sapiens) (UniProt P22607); assay: Inhibition of FGFR3 (unknown origin) at 1 micromol/L relative to control; conditions: dose 1.0 µmol/L; how it was run: as §4
[10] = molecular target: Platelet-derived growth factor receptor alpha (Homo sapiens) (UniProt P16234); assay: Inhibition of PDGFRalpha (unknown origin) at 1 micromol/L relative to control; conditions: dose 1.0 µmol/L; how it was run: as §3
HCT-116 [11] = assay: Inhibition of ERK in human HCT-116 cells at 1 micromol/L measured upto 4 hrs by Western blotting analysis; type: cell-based; conditions: dose 1.0 µmol/L; how it was run: as §1
HCT-116 [12] = assay: Antitumor activity against human HCT-116 cells xenografted in athymic nude mouse assessed as reduction in tumor growth at 75 mg/kg, po administered twice daily measured after 21 days; type: functional, organism-based; conditions: time 21.0 day
How it was run: (§5)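 Female athymic nude mice, 6–8 weeks, 5 million cells s.c. flank in 1:1 serum-free medium/matrigel; at group mean 100 mm³, 75 mg/kg by gavage twice daily in 10% acacia for 21 days, n = 9/group, vehicle controls; caliper volume A²×B×0.536; two-way repeated measures analysis.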

U-87 MG = assay: Antitumor activity against human U-87 MG cells xenografted in athymic nude mouse assessed as reduction in tumor growth at 75 mg/kg, po administered twice daily measured after 21 days; type: functional, organism-based; conditions: U-87MG ATCC, time 21.0 day; how it was run: as §5

Inhibitor of nuclear factor kappa-B kinase subunit beta (Homo sapiens), sequence (O14920 whole entry): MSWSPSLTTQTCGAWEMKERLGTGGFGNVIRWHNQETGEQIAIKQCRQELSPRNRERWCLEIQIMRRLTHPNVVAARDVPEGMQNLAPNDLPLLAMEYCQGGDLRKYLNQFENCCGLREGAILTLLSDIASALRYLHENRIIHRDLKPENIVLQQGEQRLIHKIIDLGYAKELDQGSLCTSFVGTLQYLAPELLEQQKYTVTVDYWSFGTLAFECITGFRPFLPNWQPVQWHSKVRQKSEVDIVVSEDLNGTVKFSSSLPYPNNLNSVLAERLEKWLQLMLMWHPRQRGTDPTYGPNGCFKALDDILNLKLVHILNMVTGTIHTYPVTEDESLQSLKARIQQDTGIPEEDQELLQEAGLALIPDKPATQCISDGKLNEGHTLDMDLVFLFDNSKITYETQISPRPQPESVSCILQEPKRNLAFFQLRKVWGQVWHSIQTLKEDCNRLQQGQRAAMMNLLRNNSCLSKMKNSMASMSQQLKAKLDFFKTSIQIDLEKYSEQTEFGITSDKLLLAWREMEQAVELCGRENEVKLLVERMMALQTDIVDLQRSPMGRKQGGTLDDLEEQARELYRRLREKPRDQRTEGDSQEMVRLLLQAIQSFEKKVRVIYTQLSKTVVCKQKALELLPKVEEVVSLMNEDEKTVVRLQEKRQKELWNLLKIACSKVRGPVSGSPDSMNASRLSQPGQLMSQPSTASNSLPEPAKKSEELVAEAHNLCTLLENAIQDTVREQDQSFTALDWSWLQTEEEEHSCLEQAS
Mitogen-activated protein kinase 9 (Homo sapiens), sequence (P45984 whole entry, looked up): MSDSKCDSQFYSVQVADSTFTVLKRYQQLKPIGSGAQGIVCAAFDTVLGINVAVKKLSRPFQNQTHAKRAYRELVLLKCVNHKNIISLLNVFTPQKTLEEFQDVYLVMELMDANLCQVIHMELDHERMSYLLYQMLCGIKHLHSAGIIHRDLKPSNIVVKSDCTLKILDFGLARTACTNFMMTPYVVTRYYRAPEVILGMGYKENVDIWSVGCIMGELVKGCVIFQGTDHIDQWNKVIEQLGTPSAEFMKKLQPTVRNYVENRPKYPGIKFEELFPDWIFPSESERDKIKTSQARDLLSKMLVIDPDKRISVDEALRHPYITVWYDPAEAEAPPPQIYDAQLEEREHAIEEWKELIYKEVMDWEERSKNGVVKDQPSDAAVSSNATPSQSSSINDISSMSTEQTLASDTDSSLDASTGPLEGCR
Glycogen synthase kinase-3 beta (Homo sapiens), sequence (P49841 whole entry, looked up): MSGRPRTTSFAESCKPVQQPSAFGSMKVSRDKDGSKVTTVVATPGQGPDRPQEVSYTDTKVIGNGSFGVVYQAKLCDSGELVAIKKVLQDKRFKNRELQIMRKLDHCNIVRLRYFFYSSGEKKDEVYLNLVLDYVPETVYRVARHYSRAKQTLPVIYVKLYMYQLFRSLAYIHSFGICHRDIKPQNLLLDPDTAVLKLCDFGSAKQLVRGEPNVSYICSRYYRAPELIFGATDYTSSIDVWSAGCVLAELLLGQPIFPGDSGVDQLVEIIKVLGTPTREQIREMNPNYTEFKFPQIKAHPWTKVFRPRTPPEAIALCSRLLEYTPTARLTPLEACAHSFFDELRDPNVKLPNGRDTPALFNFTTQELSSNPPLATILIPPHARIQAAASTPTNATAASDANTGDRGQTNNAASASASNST
Protein kinase C eta type (Homo sapiens), sequence (P24723 whole entry): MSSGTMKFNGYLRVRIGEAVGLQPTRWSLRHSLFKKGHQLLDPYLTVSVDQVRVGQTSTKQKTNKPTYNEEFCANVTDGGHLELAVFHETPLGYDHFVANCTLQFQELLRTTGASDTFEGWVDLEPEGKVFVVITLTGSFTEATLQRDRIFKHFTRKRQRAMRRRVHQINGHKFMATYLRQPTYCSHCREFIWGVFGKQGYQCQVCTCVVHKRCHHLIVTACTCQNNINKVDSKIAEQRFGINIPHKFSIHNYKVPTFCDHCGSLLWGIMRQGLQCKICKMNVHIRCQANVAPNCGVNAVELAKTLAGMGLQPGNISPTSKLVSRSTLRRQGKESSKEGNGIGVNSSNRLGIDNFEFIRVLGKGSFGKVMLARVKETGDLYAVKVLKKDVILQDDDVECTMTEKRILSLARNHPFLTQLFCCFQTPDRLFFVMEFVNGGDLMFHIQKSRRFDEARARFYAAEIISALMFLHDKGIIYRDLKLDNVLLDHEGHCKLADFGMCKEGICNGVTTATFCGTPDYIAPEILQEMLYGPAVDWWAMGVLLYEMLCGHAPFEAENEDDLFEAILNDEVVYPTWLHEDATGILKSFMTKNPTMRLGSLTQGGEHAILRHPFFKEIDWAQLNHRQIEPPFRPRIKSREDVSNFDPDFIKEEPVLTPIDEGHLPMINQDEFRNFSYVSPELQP
Fibroblast growth factor receptor 3 (Homo sapiens), sequence (P22607 23-806 limits assumed): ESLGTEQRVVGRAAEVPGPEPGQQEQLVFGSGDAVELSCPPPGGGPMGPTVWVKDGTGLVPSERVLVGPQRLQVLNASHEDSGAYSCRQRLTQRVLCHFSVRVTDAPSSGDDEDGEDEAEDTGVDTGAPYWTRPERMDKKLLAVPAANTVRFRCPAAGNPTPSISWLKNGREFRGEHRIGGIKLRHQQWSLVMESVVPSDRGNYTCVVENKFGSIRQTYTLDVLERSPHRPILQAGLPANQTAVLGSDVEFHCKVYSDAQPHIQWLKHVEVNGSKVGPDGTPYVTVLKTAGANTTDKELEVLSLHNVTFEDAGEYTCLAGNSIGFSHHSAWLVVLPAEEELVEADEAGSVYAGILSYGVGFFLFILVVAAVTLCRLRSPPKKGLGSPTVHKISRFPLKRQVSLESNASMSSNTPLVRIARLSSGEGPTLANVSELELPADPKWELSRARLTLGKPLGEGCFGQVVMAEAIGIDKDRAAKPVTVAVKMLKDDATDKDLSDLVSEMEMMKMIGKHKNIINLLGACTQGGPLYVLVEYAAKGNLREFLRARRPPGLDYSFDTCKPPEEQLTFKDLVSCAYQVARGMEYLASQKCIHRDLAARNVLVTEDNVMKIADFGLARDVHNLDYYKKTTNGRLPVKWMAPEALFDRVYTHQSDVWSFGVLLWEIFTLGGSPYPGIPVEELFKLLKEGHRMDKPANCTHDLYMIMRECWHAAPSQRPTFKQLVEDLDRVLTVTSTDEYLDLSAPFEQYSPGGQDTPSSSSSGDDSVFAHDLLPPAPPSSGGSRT
Mitogen-activated protein kinase 14 (Homo sapiens), sequence (Q16539 whole entry): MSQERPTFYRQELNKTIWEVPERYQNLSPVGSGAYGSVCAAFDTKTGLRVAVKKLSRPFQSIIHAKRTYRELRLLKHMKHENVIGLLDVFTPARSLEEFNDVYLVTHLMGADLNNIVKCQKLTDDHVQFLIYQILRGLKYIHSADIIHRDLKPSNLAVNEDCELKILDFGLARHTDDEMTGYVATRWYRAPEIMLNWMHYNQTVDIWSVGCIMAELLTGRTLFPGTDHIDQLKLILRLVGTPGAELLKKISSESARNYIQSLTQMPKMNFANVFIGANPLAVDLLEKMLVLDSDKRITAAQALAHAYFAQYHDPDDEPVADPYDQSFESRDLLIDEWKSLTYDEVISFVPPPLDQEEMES
Platelet-derived growth factor receptor alpha (Homo sapiens), sequence (P16234 whole entry): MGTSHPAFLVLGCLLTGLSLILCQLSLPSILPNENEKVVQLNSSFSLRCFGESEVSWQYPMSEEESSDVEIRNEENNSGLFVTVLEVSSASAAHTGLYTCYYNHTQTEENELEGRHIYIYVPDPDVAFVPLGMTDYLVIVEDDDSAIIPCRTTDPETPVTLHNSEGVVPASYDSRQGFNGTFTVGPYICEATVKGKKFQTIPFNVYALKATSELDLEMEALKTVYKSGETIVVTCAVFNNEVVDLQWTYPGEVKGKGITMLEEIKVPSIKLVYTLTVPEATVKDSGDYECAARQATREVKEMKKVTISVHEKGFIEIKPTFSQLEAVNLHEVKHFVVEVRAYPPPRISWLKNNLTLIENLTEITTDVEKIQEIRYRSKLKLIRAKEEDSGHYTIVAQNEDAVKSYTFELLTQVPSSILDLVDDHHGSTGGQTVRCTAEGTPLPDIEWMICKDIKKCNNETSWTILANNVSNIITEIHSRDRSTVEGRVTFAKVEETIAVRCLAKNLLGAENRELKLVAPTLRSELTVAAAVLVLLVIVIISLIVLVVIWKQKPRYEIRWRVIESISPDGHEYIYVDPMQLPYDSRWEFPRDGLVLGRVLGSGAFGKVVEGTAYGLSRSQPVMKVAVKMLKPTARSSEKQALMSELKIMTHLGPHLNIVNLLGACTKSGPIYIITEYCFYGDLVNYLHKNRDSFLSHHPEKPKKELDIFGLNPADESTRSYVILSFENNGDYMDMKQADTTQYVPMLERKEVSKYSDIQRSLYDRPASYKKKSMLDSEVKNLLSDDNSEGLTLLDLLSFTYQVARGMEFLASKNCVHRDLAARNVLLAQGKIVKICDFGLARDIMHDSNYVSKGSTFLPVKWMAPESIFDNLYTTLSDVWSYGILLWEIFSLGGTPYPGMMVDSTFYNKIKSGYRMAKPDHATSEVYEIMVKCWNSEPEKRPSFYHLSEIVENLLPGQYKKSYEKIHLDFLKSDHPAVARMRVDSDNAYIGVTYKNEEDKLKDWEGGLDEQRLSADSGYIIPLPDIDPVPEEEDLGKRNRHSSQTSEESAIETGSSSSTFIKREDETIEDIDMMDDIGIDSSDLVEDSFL
Mitogen-activated protein kinase 1 (Homo sapiens), sequence (P28482 whole entry): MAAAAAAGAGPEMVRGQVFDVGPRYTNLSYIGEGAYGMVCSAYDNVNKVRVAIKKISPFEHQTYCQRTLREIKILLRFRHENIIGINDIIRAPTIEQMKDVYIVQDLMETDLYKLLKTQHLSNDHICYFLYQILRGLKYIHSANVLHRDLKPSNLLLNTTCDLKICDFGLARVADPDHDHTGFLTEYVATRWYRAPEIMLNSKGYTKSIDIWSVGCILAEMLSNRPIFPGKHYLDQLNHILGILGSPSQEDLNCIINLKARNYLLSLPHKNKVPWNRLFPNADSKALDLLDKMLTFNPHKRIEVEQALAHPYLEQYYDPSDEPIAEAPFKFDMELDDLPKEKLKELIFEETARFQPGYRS

`Cl.Cn1cc(C2=C(c3cn(C4CCN(Cc5ccccn5)CC4)c4ccccc34)C(=O)NC2=O)c2ccccc21` [ENZASTAURIN HYDROCHLORIDE] was tested. Which inhibition [1] did it give?
Its inhibition is “Tde”.

What about the Activity (HCT-116 [2]) of the same compound?
Its Activity is “Active”.

What about the Activity (K562) of the same compound?
The Activity was “Active”.

And the Activity (Hs-578T)?
The Activity was “inactive”.

What about the Activity (NCI-H23) of the same compound?
The Activity was “inactive”.

What about the Activity (SK-OV-3) of the same compound?
The Activity was “inactive”.

What about the Activity (A498) of the same compound?
Its Activity is “inactive”.

What about the Activity (RXF 393) of the same compound?
Its Activity is “inactive”.

What about the Activity (TK-10) of the same compound?
Its Activity is “inactive”.

And the Activity (HCT-116 [3])?
The Activity was >50%.

And the % control activity [4]?
Its % control activity is 53%.

And the % control activity [5]?
Its % control activity is 116%.

What about the % control activity [6] of the same compound?
The % control activity was 101%.

And the % control activity [7]?
The % control activity was 103%.

And the % control activity [8]?
The % control activity was 114%.

What about the % control activity [9] of the same compound?
Its % control activity is 82%.

What about the % control activity [10] of the same compound?
The % control activity was 86%.

What about the inhibition (HCT-116 [11]) of the same compound?
Its inhibition is “inactive”.

And the Activity (HCT-116 [12])?
Its Activity is “Active”.

And the Activity (U-87 MG)?
The Activity was “Active”.
